Compound activity deposited in PubChem by The Scripps Research Institute Molecular Screening Center.
Sampled rows, rich in hits. Any-hit rate of the full collection: about 2%.
ASAP1 inh – inhibitors of human ASAP1 ArfGAP activity, primary screen, biochemical, fluorescence polarization | Arf-GAP with SH3 domain, ANK repeat and PH domain-containing protein 1 (Homo sapiens), … | ASAP1-stimulated ARF1 GTP hydrolysis, GDP FP detection | inhibition, % at 16.5 µM | actives 0.19% (n = 360,000) | AID 624377, 2012; in the data active means inhibition above about 25%;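 further: 0% = vehicle with enzyme and substrate and 100% = no enzyme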
MBD2 inh – inhibitors of MBD2 binding to methylated DNA, primary screen, biochemical, TR-FRET, DNA-binding domain, human; Methyl-CpG-binding domain protein 2 (Homo sapiens), Q9UBB5; MBD2 binding to methylated oligonucleotide; inhibition, % at 4.4 µM; actives 0.31% (n = 370,000); AID 686964, 2013; in the data active means inhibition above about 13%
UHRF1 binding – UHRF1 methylated DNA binding inhibitors, primary screen, counter-screen for MBD2 inhibitor project, biochemical, TR-FRET, human UHRF1, single concentration. E3 ubiquitin-protein ligase UHRF1 (Homo sapiens), Q96T88. UHRF1 binding to methylated oligo. inhibition, % at 4.4 µM. actives 0.75% (n = 370,000); in the data active means inhibition above about 21%;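 further: UHRF1 SRA domain binding a hemimethylated CpG hairpin DNA probe; 0% = median of test compound wells and 100% = reference inhibitor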
LEDGF integ inh – blockers of LEDGF/p75-dependent integrase strand transfer – biochemical, TR-FRET, high throughput, primary screen; TR-FRET IN-LEDGF/p75 DNA integration, Eu/Cy5; inhibition, % at 3.7 µM; actives 0.64% (n = 370,000);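 active means inhibition above the screen-wide mean plus 3 SD, cut at about 13% in these data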;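 further: signal is the Cy5 over europium emission ratio at 671 and 618 nm; 0% = plate median of compound wells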
TCR-CD3 inh – inhibitors of human TCR-CD3 interaction, primary screen, biochemical, fluorescence, TAMRA-labeled TCR probe; T-cell receptor (TCR); inhibition, % at 9.4 µM; actives 0.37% (n = 360,000); AID 651800, 2012; in the data active means inhibition above about 19%;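 further: recombinant mutant TCR 2C K166C tagged with TAMRA read by polarization; 0% = receptor in buffer alone and 100% = receptor with positive control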
ARFGAP1 inh – inhibitors of rat ARFGAP1 GAP activity, primary screen, biochemical, fluorescence polarization, GDP tracer; Arfgap1-stimulated ARF1 GTP hydrolysis, GDP FP detection; AID 651572, 2012; actives 0.26% (n = 360,000); ADP-ribosylation factor GTPase-activating protein 1 (Rattus norvegicus), Q62848; inhibition, % at 16.5 µM;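 active means inhibition above a per-plate limit, mean inhibition of low control wells plus 3 SD, cut at about 25% in these data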;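 further: 0% = DMSO wells with enzyme and 100% = wells lacking Arfgap1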
Target sequence (Q62848 1-136 limits assumed): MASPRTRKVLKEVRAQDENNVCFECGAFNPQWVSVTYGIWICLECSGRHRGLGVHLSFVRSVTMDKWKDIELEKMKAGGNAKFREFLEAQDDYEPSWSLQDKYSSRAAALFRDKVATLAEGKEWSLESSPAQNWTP
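Material: rat Arfgap1 GAP domain (His6, aa 1-136), purified enzyme. Also added: human ARF1(Δ1-17)-GTP substrate. Compound dosing: 16.5 µM single point, 1.26% DMSO. Timing: enzyme reaction 120 min at 25 °C after 20 min preincubation. Signal: GDP detection by fluorescence polarization. Read-out basis: percent inhibition of GAP-stimulated GDP formation, scaled between DMSO and no-Arfgap1 medians.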
IN multimer act – HIV-1 IN multimer formation enhancers, counter-screen for LEDGF/p75 integration inhibitor project, biochemical, TR-FRET; shares compounds with LEDGF integ inh; TR-FRET HIV-1 integrase multimerization; activation, % at 7.7 µM; actives 17% (n = 2,000); in the data active means activation above about 8.9%
TR-FRET interf – TR-FRET optical interference artefacts, confirmation, artefact control for LEDGF/p75-dependent integration inhibitor project, biochemical, HIV-1 IN multimerization | shares compounds with LEDGF integ inh | TR-FRET optical interference counterscreen | inhibition, % at 7.7 µM | 2,000 tested, under 10 active;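 active means inhibition above the mean over all tested compounds plus 3 SD, which no compound reached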;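 further: 0% = integrase with antibodies and DMSO and 100% = antibodies without integrase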
IN-LEDGF confirm – inhibitors of HIV-1 IN-LEDGF/p75 DNA integration, confirmation, biochemical, TR-FRET | shares compounds with LEDGF integ inh | TR-FRET LEDGF/p75-dependent HIV-1 integration | actives 36% (n = 2,000) | inhibition, % at 3.7 µM | AID 1053136, 2014; in the data active means inhibition above about 14%
Starred values were filed as active, the others as inactive.

`COc1ccc(NC(=O)CN2CCC(NC(=O)C3CCCCC3)CC2)c([N+](=O)[O-])c1` gave ASAP1 inh -9, MBD2 inh -2, UHRF1 binding 0, LEDGF integ inh 18*, TCR-CD3 inh 4, ARFGAP1 inh -10, IN multimer act -2, TR-FRET interf 8 and IN-LEDGF confirm 2.
For CCc1nnc(NC(=O)CCC(=O)NCc2ccc(OC)cc2)s1 the results were ASAP1 inh 0, MBD2 inh -1, UHRF1 binding 0, LEDGF integ inh 4, TCR-CD3 inh -6 and ARFGAP1 inh 7.
`Cc1ccc(S(=O)(=O)NCC2CCCO2)cc1` (stereo not given) gave ASAP1 inh 5, MBD2 inh 2, UHRF1 binding 2, LEDGF integ inh 2, TCR-CD3 inh 1 and ARFGAP1 inh 3.
Screening CCC1=C(NCc2ccccc2)COC1=O returned ASAP1 inh -1, MBD2 inh -3, UHRF1 binding -2, LEDGF integ inh -3, TCR-CD3 inh -6 and ARFGAP1 inh 8.
For COC(=O)C[C@H]1C[C@H]2c3cc(NC(=O)Cc4ccncc4)ccc3O[C@H]2[C@@H](CO)O1 the results were ASAP1 inh -12, MBD2 inh -7, UHRF1 binding -5, LEDGF integ inh 14*, TCR-CD3 inh 4, ARFGAP1 inh -5, IN multimer act 0, TR-FRET interf 0 and IN-LEDGF confirm -5.
Screening CC(=O)Nc1ccc(S(=O)(=O)/N=C2/NC(=O)/C(=C\c3ccco3)S2)cc1 returned ASAP1 inh -9, MBD2 inh 4, UHRF1 binding 31*, LEDGF integ inh 23*, TCR-CD3 inh 15, ARFGAP1 inh 11, IN multimer act 6, TR-FRET interf -20 and IN-LEDGF confirm 6.
`O=C(O)c1ccc(C(=O)O)c(C(=O)c2ccc(NC(=O)c3ccccc3)cc2)c1` gave ASAP1 inh -7, MBD2 inh 1, UHRF1 binding -2, LEDGF integ inh 1, TCR-CD3 inh 8 and ARFGAP1 inh 14.
`Cc1cccc(S(=O)(=O)N2CCC[C@H]2C(=O)N2CCC[C@@H]2C(=O)NCc2ccccc2)c1` gave ASAP1 inh -7, MBD2 inh 5, UHRF1 binding 1, LEDGF integ inh 1, TCR-CD3 inh 4 and ARFGAP1 inh -2.
Screening CCc1ccc(NC(=O)COC(=O)/C=C/c2ccco2)cc1 returned ASAP1 inh 8, MBD2 inh 4, UHRF1 binding 25*, LEDGF integ inh 27*, TCR-CD3 inh -4, ARFGAP1 inh -16, IN multimer act 2, TR-FRET interf -9 and IN-LEDGF confirm 0.
